NR1D1 modulator: modulates human Rev-erb alpha binding to DNA | P20393 | Rev-erbα–FITC-DNA binding, fluorescence polarization, 90 min | activity, % at 10 µM | actives 0.79% (n = 370,000) | AID 1259318;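 active = activity above about 14%, limit read from the data; passing the limit was not always enough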
NR2E3 ag-1: activates human photoreceptor nuclear receptor NR2E3 | AID 2300 | Q9Y5X4 | GST-NR2E3/biotin-RetCOR TR-FRET, 1536-well | inhibition of corepressor binding, % at 4.78 µM | actives 0.12% (n = 320,000);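 active = percent inhibition above the cutoff of mean plus 3 SD of all tested compounds, set per screening campaign, cut at about 20% in these data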
Target sequence (Q9Y5X4 whole entry, looked up): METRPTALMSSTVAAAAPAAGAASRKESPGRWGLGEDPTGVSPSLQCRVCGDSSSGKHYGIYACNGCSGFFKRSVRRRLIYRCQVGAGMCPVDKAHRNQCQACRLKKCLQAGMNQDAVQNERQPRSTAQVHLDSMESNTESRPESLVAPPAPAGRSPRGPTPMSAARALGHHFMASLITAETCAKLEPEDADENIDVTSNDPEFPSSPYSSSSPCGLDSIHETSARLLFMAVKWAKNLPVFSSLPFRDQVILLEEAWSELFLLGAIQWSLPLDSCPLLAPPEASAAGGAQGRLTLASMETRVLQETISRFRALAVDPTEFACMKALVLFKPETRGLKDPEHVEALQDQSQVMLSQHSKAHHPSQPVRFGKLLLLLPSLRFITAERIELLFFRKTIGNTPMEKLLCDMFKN
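Material: NR2E3–RetCOR corepressor complex / Amount: 1.35 nM GST-NR2E3 / Medium: Tris pH 7.5 / Compound: single nominal compound dose of 4.8 µM / Incubation: 5 h at 4 °C / Technique: TR-FRET, Eu(K)-anti-GST donor, streptavidin-D2 acceptor, ex 340, em 617/671 nm / Read-out basis: percent loss of FRET ratio relative to control wells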
NR2E3 ag-2: activates human NR2E3 receptor; actives 0.35% (n = 360,000); CHO-S Gal4-NCOR/VP16-NR2E3 two-hybrid, luciferase; inhibition of corepressor binding, % at 3.98 µM;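 active = inhibition above the mean of all tested compounds plus 3 SD, cut at about 70% in these data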;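 also: higher means lower luciferase signal from less NR2E3 corepressor binding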
PKA-R1A act: activates the PKA-R1A holoenzyme complex; P00514+P68181; actives 0.083% (n = 340,000); PKA-R1A dissociation, Cy5-IP20 fluorescence polarization; scaled: DMSO 0%, 113 µM cGMP 100%; activation, % at 11.4 µM; AID 504707;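 active = percent activation above the mean of all tested compounds plus 3 SD, cut at about 19% in these data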;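 also: higher means more PKAc released from R1A so a rise in polarization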
PG9 binder: small molecules binding HIV-1 gp120 antibody PG9; TR-FRET gp120-PG9 antibody binding; inhibition, % at 6.7 µM; actives 0.43% (n = 360,000); in the data active = inhibition above about 8.5%
PKA-R2B act: activators of human PKA-R2B complex; PKA-R2B holoenzyme dissociation, Cy5-IP20 fluorescence polarization; R2B truncated from residue 108, S112A mutant; 0% DMSO only, 100% 113 µM cGMP; activation, % at 11.4 µM; actives 0.079% (n = 340,000);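 active = activation above a cutoff set at the mean over all compounds plus 3 SD, cut at about 18% in these data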;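 also: higher means more holoenzyme dissociation and a rise in polarization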
Rev-erbA confirm: confirmation of modulators of human Rev-erb alpha DNA binding; actives 61% (n = 3,000); Rev-erb alpha FITC-DNA binding, fluorescence polarization, 90 min; activation, % at 25 µM; shares compounds with NR1D1 modulator; AID 1259319;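 active = activation at or above a set limit, or at least 3 SD above the negative control mean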
RORg DNA counter: RORgamma DNA-binding activity, dose-response counter-screen. shares compounds with NR1D1 modulator. purified RORgamma protein-FITC-DNA binding, fluorescence polarization. IC50, µM. actives 8% (n = 910);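 active = Compounds whose fitted half-maximal concentration for disrupting protein-DNA binding is below 10 micromolar; the record names Rev-erb in its text, so the target is in doubt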
A number is an active result; . = inactive; / = no result shown. Sampled rows, rich in hits. Any-hit rate of the full collection: about 1.6%.

SMILES	NR1D1 modulator	NR2E3 ag-1	NR2E3 ag-2	PKA-R1A act	PG9 binder	PKA-R2B act	Rev-erbA confirm	others
CC1Sc2ccc(S(=O)(=O)NCCc3ccc(Cl)cc3)cc2NC1=O (configuration not stated)	.	.	.	.	.	.	/
CN[C@@H]1[C@H](OC2[C@H](O[C@H]3[C@H](O)[C@@H](O)[C@H](N=C(N)N)[C@@H](O)[C@@H]3N=C(N)N)O[C@@H](C)[C@]2(O)C=O)O[C@@H](CO)[C@H](O)[C@H]1O (some centres not stated)	.	/	/	/	/	/	/
O=S1(=O)c2c(cccc2N2CC[C@@H](O)C2)O[C@H]2CCN1C2	.	/	/	/	/	/	/
CCc1cc2c(=O)[nH]c(Cc3ccc(Cl)cc3)nc2s1	19	.	.	.	.	.	18
Cc1cc(NC(=O)c2cc(-c3ccc(O)cc3)on2)no1	.	.	.	.	.	.	/
COc1ccc(C2Nc3ccc(Br)cc3C(c3ccccc3)N2CC(=O)O)cc1 (configuration not stated)	18	.	.	.	.	.	.
COc1ccc(-c2nnc(SCC(=O)Nc3ccc(S(=O)(=O)Nc4cc(C)nc(C)n4)cc3)n2-c2ccc(OC)cc2)cc1	.	/	/	/	/	/	/
Cc1cc(NC(=O)c2cc(-c3ccccn3)nc3ccccc23)no1	.	.	.	.	.	.	/
COC(=O)c1ccc(N/C=C\C(=O)c2ccc3c(c2)OCO3)cc1	117.9	.	.	.	.	.	44.4	RORg DNA counter=.
CCOC(=O)[C@@]12CN(C(=O)OC(C)(C)C)CC=C1N(Cc1ccc(OC)cc1)C(=O)[C@H]2CC(=O)N1CCSCC1	.	/	/	/	/	/	/
COc1ccc(F)cc1-c1cc(C(C)=O)c2n(c1=O)CCC2	.	/	/	/	/	/	/
COc1ccccc1NC(=O)c1sc(NC(=O)c2ccco2)c(C#N)c1C	104	.	.	.	.	.	47	RORg DNA counter=.
COc1ccc2noc3c2c1C(=O)c1ccccc1-3	21.5	.	.	.	.	.	.
CC(=O)Nc1ccc(NC(=O)CSc2nnc3c4ccccc4n(C)c3n2)cc1	.	.	.	.	.	.	/
CCOc1ccc(S(=O)(=O)c2c[nH]c3ccc(C)cc3c2=O)cc1	30.6	.	.	.	.	.	19.8
NS(=O)(=O)c1ccc(CCNC(=O)c2ccc(S(=O)(=O)N3CCCCC3)cc2)cc1	.	.	.	.	.	.	/
NC(=O)c1cc2cc(Cc3ccccc3Cl)ccc2oc1=O	20	.	.	.	.	.	.
COc1cc(/C=C/C(=O)OCC(=O)c2ccc(S(=O)(=O)N3CCCCC3)cc2)cc(OC)c1OC	18	/	.	.	.	.	.
CCOc1ccc(CNC(=O)CS(=O)(=O)Cc2nc(-c3ccc(OC)cc3)oc2C)cc1	26	.	.	.	.	.	.
Oc1ccc(N=Nc2ccccc2C(F)(F)F)c2cccnc12	23	.	.	.	.	.	.
COc1ccc(NC(=O)c2sc3nc(C)nc(N4CCN(c5ccccn5)CC4)c3c2C)cc1Cl	.	.	.	.	.	.	/
CCN(CC)c1ccc2cc(C(=O)NCc3ccc(F)cc3)c(=N)oc2c1	39.8	.	.	.	.	.	32.5	RORg DNA counter=.
Cc1cc(Br)cn2c(Cc3cccc(F)c3)c(-c3cccc(Cl)c3)nc12	19	/	/	/	.	/	.
Cc1ccc(-c2cc(-c3ccc(F)cc3)nc(N)c2C#N)o1	.	.	.	.	.	.	/
C=CCN1[C@H](C)COc2cccc(N3CCCC3)c2S1(=O)=O	.	/	/	/	/	/	/
SMILES	NR1D1 modulator	NR2E3 ag-1	NR2E3 ag-2	PKA-R1A act	PG9 binder	PKA-R2B act	Rev-erbA confirm	others
O=C(Nc1nnc(C2CCCCC2)s1)c1ccc(Br)s1	95.4	.	.	.	.	.	81.7	RORg DNA counter=.
CC(C)(C)C(=O)Nc1ccc2oc(-c3cc(F)c(F)cc3Cl)nc2c1	22.3	.	.	.	.	.	.
O=C(CSc1nnc(-c2ccccc2)n1-c1ccc(Cl)cc1)c1ccc(Cl)cc1	.	/	/	/	/	/	/
C=CCNC(=O)Cn1nnc(-c2ccc(-c3ccc(OC)cc3)cc2)n1	39	.	.	.	.	.	.
COc1ccccc1C1C(C(=O)c2ccco2)=C(O)C(=O)N1c1cc(C)on1 (configuration not stated)	.	.	.	.	.	.	/
Cn1nc(C(=O)Nc2ccc(Br)cc2)cc1C(=O)Nc1ccc(Br)cc1	13.3	.	.	.	.	.	.
Cc1sc2c(c1C)c(=O)n(-c1ccc(Cl)cc1)c(=O)n2Cc1cc(=O)n2ccccc2n1	37	.	.	.	.	.	27
Cn1ncc(Cl)c1C(=O)N1CCN(c2ccccc2)CC1	.	.	.	.	.	.	/
O=C(COc1ncnc2c(Cl)cc(Cl)cc12)NCCC1=CCCCC1	22.2	.	.	.	.	.	.
CCOC(=O)Nc1ccc2c(COC(=O)CN(C)S(=O)(=O)c3ccc(C)cc3)cc(=O)oc2c1	46	.	.	.	.	.	.
Cc1ccc2cc(CN(c3ccccc3)S(=O)(=O)c3ccccc3)c(=O)[nH]c2c1	31	.	.	.	.	.	.
Cc1ccc2cc(CN(c3cccc(C)c3C)S(=O)(=O)c3ccccc3)c(=O)[nH]c2c1	20	.	.	.	.	.	.
COc1ccc(-c2cc(C(F)(F)F)n3nc(C(=O)Nc4cc(C)on4)cc3n2)cc1OC	34.1	.	.	.	.	.	25.7
CCc1cccc(OCC(=O)Nc2ccc(C)c(S(=O)(=O)N3CCCCCC3)c2)c1	.	.	.	.	.	.	/
O=C1NC(c2ccc3c(c2)OCO3)c2c(-c3ccccc3)n[nH]c21 (configuration not stated)	.	/	/	/	.	/	/
Cc1cc2oc(=O)cc(COC(=O)c3n[nH]c4ccccc34)c2cc1C	22.7	.	.	.	.	.	.
CC(=O)OCC(=O)N1CCN(C(=O)C(=O)c2cccc(C(F)(F)F)c2)CC1	.	/	/	/	.	/	/
COc1ccc2cc(C(=O)NCc3ccccc3)c(=O)oc2c1	40.2	.	.	.	.	.	.
O=C(COC(=O)CCNS(=O)(=O)c1ccccc1)NNC(=O)c1ccccc1	.	.	.	.	.	.	/
CCN(CC)c1ccc(C(=O)OCc2cc(=O)oc3cc(O)ccc23)cc1	33	.	.	.	.	.	17
